# High-throughput results as filed in PubChem.
# GASC-1 inh: inhibitors of GASC-1 histone demethylase, primary screen, biochemical, fluorescence, DELFIA europium. GST-JMJD2C(1-420) H3K9me3 demethylation. inhibition, % at 2.35 µM. hit rate 0.069% among 330,000;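 active = more than half of a compound's replicate wells show inhibition beyond 50%, single wells judged on their own value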;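 also: signal counts dimethyl H3K9 product captured on neutravidin plate; 0% = median of DMSO wells and 100% = 0.3 times that DMSO median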
# proCasp3 act: activators of human procaspase-3 D3A mutant, primary screen, biochemical, absorbance, PC-3 D3A mutant, single concentration; Caspase-3 (Homo sapiens), P42574; recombinant procaspase-3 D3A, Ac-DEVD-pNA absorbance 405 nm; activation, % at 8.5 µM; hit rate 0.11% among 330,000; AID 463141, 2010;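 active = activation above the mean of all tested compounds plus 3 SD, cut at about 21% in these data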;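 also: 0% = DMSO alone and 100% = DMSO wells spiked with extra 5 µM PC-3 D3A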
# Target sequence (P42574 whole entry D9A/D28A/D175A): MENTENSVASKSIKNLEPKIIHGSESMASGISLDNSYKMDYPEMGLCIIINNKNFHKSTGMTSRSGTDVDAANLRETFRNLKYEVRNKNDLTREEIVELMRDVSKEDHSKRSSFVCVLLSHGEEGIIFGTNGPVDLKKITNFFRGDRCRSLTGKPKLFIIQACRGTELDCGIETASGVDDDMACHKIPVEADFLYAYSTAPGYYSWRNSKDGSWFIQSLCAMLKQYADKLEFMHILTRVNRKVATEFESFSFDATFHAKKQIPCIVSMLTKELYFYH
#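 System: Procaspase-3 D3A mutant. Medium: Zinc-free 300 mM NaCl, 50 mM HEPES, 0.01% Triton X-100. Schedule: 1 h preincubation plus 2 h reaction at 25 °C. Measured by: 405 nm absorbance of p-nitroaniline, reads at 0 and 120 min. Read-out: percent activation relative to control range.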
# Hep lipid drop: inhibitors of hepatocyte lipid droplet formation, primary screen, imaging, high-throughput imaging, BODIPY stain. hit rate 0.4% among 240,000. AML12 mouse hepatocytes, oleate lipid droplets. inhibition, % at 6.5 µM. AID 1656, 2009;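 active = lipid droplet intensity inhibited by at least 50%, with more than 500 cells counted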
#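 material = mouse AML12 hepatocyte cell line, fixed after treatment | also added = 100 µM oleic acid challenge | doses = compound at 6.5 µM only | schedule = overnight exposure | technique = Image-based BODIPY and DAPI two-channel analysis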
# VLA-4 inh: inhibition in human VLA-4 binding assay, primary screen, VLA-4 allosteric modulator project, MLPCN library, flow cytometry, VLA-4 expressing cells | ligand binding flow cytometry | inhibition, % (about 7 µM as worked out from the volumes in the protocol) | hit rate 0.2% among 330,000 | AID 2557, 2010; in the data active = inhibition above about 50%
# procasp7 counter: procaspase-7 activators, primary screen, counter-screen for procaspase-3 activator project, biochemical, absorbance, HTS, human | recombinant procaspase-7, Ac-DEVD-pNA absorbance 405 nm; D23A/D198A/D206A triple mutant, cannot self-cleave; scale: DMSO 0, 5 µM enzyme 100 | activation, % at 8.5 µM | hit rate 0.093% among 330,000;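 active = percent activation above the screen-wide mean plus 3 SD, cut at about 25% in these data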
# Target sequence (P55210 whole entry D23A/D198A/D206A): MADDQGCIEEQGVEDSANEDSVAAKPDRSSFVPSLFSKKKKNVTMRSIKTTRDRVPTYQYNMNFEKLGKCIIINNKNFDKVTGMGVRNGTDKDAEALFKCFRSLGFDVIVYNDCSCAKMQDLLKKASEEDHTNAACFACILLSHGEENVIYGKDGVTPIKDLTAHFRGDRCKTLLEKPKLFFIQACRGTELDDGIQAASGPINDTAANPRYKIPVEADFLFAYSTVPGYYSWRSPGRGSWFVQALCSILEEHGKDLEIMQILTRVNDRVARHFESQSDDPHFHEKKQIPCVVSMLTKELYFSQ
#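 Assay system: Uncleavable procaspase-7 mutant enzyme; Input: 2 µM procaspase-7 mutant as dispensed; Also added: DEVD-pNA substrate; Medium: Zinc-free HEPES pH 7.4 with 300 mM NaCl, 0.01% Triton X-100; Timing: 1 h compound preincubation, 2 h substrate cleavage, 25 °C; Measured by: Epi-absorbance of released pNA at 405 nm, two timepoints.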
# GRK2 aptamer HTS: compounds blocking aptamer binding on GRK2 – biochemical, human GRK2, bead flow cytometry, HTS, primary screen. Beta-adrenergic receptor kinase 1 (Homo sapiens), P25098. FAM-aptamer displacement from GRK2. inhibition of aptamer binding, % at 10 µM. hit rate 0.59% among 330,000;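 active = inhibition of aptamer binding above 40%, roughly 3 SD of noise, on plates passing a quality check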;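 also: median bead fluorescence of bound FAM aptamer so fluorescent compounds give negative values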
# * hit, by the source's call; i = inactive; · = no result shown. Sampled rows, rich in hits. Any-hit rate of the full collection: about 1.3%.
SMILES,GASC-1 inh,proCasp3 act,Hep lipid drop,VLA-4 inh,procasp7 counter,GRK2 aptamer HTS
Cc1cc(NC(=O)CSc2nc(-c3cccnc3)ccc2C#N)no1,10.2,-12.7,·,3.9,3.9,0.0
COc1ccc(NC(=O)C2CCCN(C(=O)c3ccc(Cl)cc3)C2)cc1Cl (stereo unspecified),-4.0,1.7,·,8.7,4.3,3.0
O=C(N/N=C/c1cccc(F)c1)c1cc(-c2ccco2)nc2ccccc12,3.6,-15.6,·,1.6,-26.1,43.0*
CC(/C=C/C=C/c1ccccc1)=N/NC(=O)CNc1ccccc1C,3.4,6.5,-101.6,1.9,7.6,55.0*
CCOC(=O)C1CCN(C(=O)CCc2nc3sc4c(c3c(=O)[nH]2)CCCC4)CC1,4.1,2.3,·,-30.4,8.0,0.0
NC(=O)c1ccccc1NC(=O)Nc1cccc(Cl)c1,-15.0,7.4,2.3,-3.9,7.5,0.0
Nc1ccc(N)c(C(=O)O)c1,16.1,7.5,·,1.7,0.0,88.0*
Cc1sc2ncn(CC(=O)N3CCC(C(N)=O)CC3)c(=O)c2c1S(=O)(=O)N1CCOCC1,-2.8,7.9,-0.1,14.1,5.8,0.0
N#C/C(N=Nc1ccccc1O)=N\Nc1ccccc1O,86.7*,-7.4,·,-337.8,-19.7,2.0
COc1cc(/C=N/NC(=O)c2cc(O)cc(O)c2)ccc1OC(=O)c1ccccc1,-2.3,·,0.7,9.1,·,44.0*
NC(=O)NC(Cc1ccccc1)C(=O)NNC(=O)COc1ccccc1Cl (stereo unspecified),-2.9,-0.2,·,8.4,5.0,2.0
CCN1/C(=c2/s/c(=C3/C(=O)N(c4ccccc4)N=C3C)n(CC)c2=O)C=Cc2ccccc21,10.2,3.1,·,-9.3,-0.8,4.0
Cn1cccc1-c1nc2ccc(NC(=O)c3cccs3)cc2[nH]1,58.2*,-7.5,43.1,-11.1,-1.9,0.0
CC(C)=CCN1CCN(Cc2cn[nH]c2C2CCCCC2)CC1CCO (stereo unspecified),53.3*,6.5,-1.6,4.4,3.5,0.0
CC1(C)C=Cc2cc(-c3coc4cc(O)cc(O)c4c3=O)cc(O)c2O1,0.3,14.6,·,22.2,3.5,0.0
Cc1cc(SCC(=O)OCC(=O)NCC2CCCO2)c(C)cc1Br (stereo unspecified),-10.6,-4.0,26.9,16.5,7.0,0.0
Cc1nnc(NC(=O)CSc2nccn2Cc2ccccc2)s1,1.5,7.2,9.1,2.5,0.1,86.0*
COc1cc(OC)cc(C(=O)Nc2ccc(-n3cnnn3)c(C)c2)c1,88.8*,10.0,·,5.4,4.2,0.0
Cc1cccc(NC(=O)c2cc3c(=O)n4ccccc4nc3n(CC(C)C)c2=N)c1,6.3,10.2,-10.6,67.7*,5.4,0.0
O=C(N/N=C/c1cn(Cc2cccc(F)c2)c2ccccc12)c1cc(O)cc(O)c1,1.0,·,-29.6,6.8,·,89.0*
O=[N+]([O-])c1ccc(/C=[N+](\[O-])[C@@H]2CCCC[C@@H]2/[N+]([O-])=C/c2ccc([N+](=O)[O-])o2)o1,88.9*,-10.3,-49.3,1.4,-10.4,5.0
CC1(C)C(C(=O)OCC(Cl)(Cl)Cl)N2C(=O)C(NC(=O)Cc3ccccc3)C2S1=O (stereo unspecified),-1.9,-14.8,-9.6,3.6,-7.6,3.0
O=C1OC2(c3ccccc31)c1cc(I)c(O)c(I)c1Oc1c2cc(I)c(O)c1I,·,-14.6,·,-24.1,-27.1,76.0*
Cc1cccc(-c2n[nH]c(=S)n2/N=C/c2ccc(C)o2)c1,17.3,-5.8,4.1,-1.9,-19.6,47.0*
O=C(CSCC(=O)Nc1ccccc1)N/N=C/c1c(O)ccc2ccccc12,6.4,-25.6,·,17.6,-40.0,0.0
SMILES,GASC-1 inh,proCasp3 act,Hep lipid drop,VLA-4 inh,procasp7 counter,GRK2 aptamer HTS
COc1ccc2c(c1)CC(C(=O)Nc1ccc(Cl)cc1)/C(=N/O)O2 (stereo unspecified),-3.6,·,11.4,20.3,·,0.0
O=C(CNC(=O)c1ccccc1O)N/N=C/c1cc(Br)ccc1OC(=O)/C=C/c1ccco1,53.7*,-3.3,7.7,8.9,-10.8,0.0
Cc1cccc(N2C(=O)C3C4C=CC(C4)C3C2=O)c1 (stereo unspecified),53.6*,-3.0,·,12.2,4.0,0.0
CCC(C)c1ccccc1NC(=O)COC(=O)c1ccc2[nH]c3c(c2c1)CCCC3 (stereo unspecified),1.7,5.0,58.9*,2.9,3.2,1.0
CC(c1ccccc1)n1cc(C(=O)NCCCn2ccnc2)nn1 (stereo unspecified),55.2*,4.8,-26.5,-15.8,1.0,0.0
O=C(COC(=O)/C=C/c1ccco1)Nc1ncc(C(F)(F)F)cc1Cl,2.1,-6.7,-0.2,-4.6,6.6,52.0*
CCc1nnc(N/N=C/c2ccc(O)c(OC)c2)n1N,-1.3,-0.4,16.9,-14.1,-15.9,2.0
COC(=O)Nc1ccc(S(=O)(=O)N2CCN(C)CC2)cc1,-4.2,6.7,·,-3.7,-1.3,1.0
CCc1ccc(C2C3=C(CCCC3=O)OC3=C2C(=O)CCC3)cc1,-1.4,6.1,-10.9,-5.6,-0.9,0.0
CC(=O)NCCn1c(C)cc2ccccc21,i,2.7,7.0,4.9,10.8,2.0
O=C(c1ccccc1NS(=O)(=O)c1ccc(Br)cc1)N1CCOCC1,19.7,·,-7.4,17.6,·,0.0
N#C/C(C(=O)N1CCCCC1)=C1/N=C(N)c2ccccc21,-26.5,0.8,10.9,-4.2,1.7,100.0*
COc1ccc(O)c(C=NCC(C)N=Cc2cc(OC)ccc2O)c1 (stereo unspecified),-12.9,15.1,8.6,1.2,-2.8,0.0
O=C(Nc1cccc(S(=O)(=O)N2CCCCC2)c1)C1=NN(c2ccccc2)C(=O)CC1,0.4,6.3,·,4.6,-6.7,2.0
COC(=O)CCC(=O)NS(=O)(=O)c1ccc(N=NN2CCOCC2)cc1,5.6,-4.7,7.3,-9.7,10.7,2.0
CSc1ccccc1NC(=O)COC(=O)/C=C/c1ccco1,5.9,-6.8,·,-0.8,1.2,41.0*
Oc1ccc(N=C/C=C/c2cccc(Br)c2)cc1-c1nc2ccccc2s1,-3.9,2.7,11.2,-12.7,-3.3,85.0*
C[C@@H]1O[C@@H](OC[C@H]2O[C@@H](Oc3cc(O)c4c(=O)cc(-c5ccc(O)c(O)c5)oc4c3)[C@H](O)[C@@H](O)[C@@H]2O)[C@H](O)[C@H](O)[C@H]1O,99.6*,8.5,·,1.7,1.1,0.0
